Our source for the IC50 values is ChEMBL document CHEMBL1157108, “Rapid structural identification of cytotoxic bufadienolide sulfates in toad venom from Bufo melanosticus by LC-DAD-MS(n) and LC-SPE-NMR” (J Nat Prod, 2010).

The nature of experiment [1]: Growth inhibition of human U373 cells after 72 hrs by MTT assay. The note with it: U373 MG. The format is functional, cell-based, U-373MG ATCC. The essentials:
(§1)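 Cells seeded at 10 000 to 40 000 cells/mL (cell-type dependent) and allowed 24 h to plate, then grown 72 h with or without compound. Culture in RPMI with 10% heat-inactivated FCS, 4 mM glutamine, gentamicin and penicillin-streptomycin. Living cells reduce MTT to formazan, read at 570 nm against a 630 nm reference. IC50 reported as mean ± SD.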
A general note: Formazan colour is commonly taken as a measure of viable cells.

Another experiment relates to MCF7. Briefly: Growth inhibition of human MCF7 cells after 72 hrs by MTT assay. The experiment is classed as functional, cell-based. The note with it: MCF7, 72 h. The essentials: as §1
Another experiment concerns CT26. Description: Growth inhibition of mouse CT26 cells after 72 hrs by MTT assay. The experiment is classed as functional, cell-based. The settings on record: CT26, 72 h. The essentials:
as §1

Experiment [2] is described as follows: Growth inhibition of human Hs683 cells after 72 hrs by MTT assay. The note with it: Hs 683, 72 h. The experiment is classed as functional, cell-based. The method in brief: as §1
A further experiment deals with A549. Description: Growth inhibition of human A549 cells after 72 hrs by MTT assay. The settings on record: A549, 72 h. The format is functional, cell-based. The essentials: as §1
Another experiment concerns B16-F10. Briefly: Growth inhibition of mouse B16F10 cells after 72 hrs by MTT assay. The experiment is classed as functional, cell-based. The settings on record: B16-F10, 72 h. The method in brief:
as §1

Turning to `C[C@]12CC[C@H]3[C@@H](CC[C@@H]4C[C@@H](OS(=O)(=O)O)CC[C@@]43CO)[C@@]1(O)CC[C@@H]2c1ccc(=O)oc1`, the IC50 in experiment [1] is 12 nM; in the experiment with MCF7 it was 150 nM; in the experiment with CT26 it was more than 10000 nM; in experiment [2], 82 nM; in the experiment on A549, 5 nM; in the experiment with B16-F10 it was more than 10000 nM.
With `C[C@@H]1O[C@@H](O[C@H]2CC[C@]3(C=O)[C@H]4CC[C@]5(C)[C@@H](c6ccc(=O)oc6)CC[C@]5(O)[C@@H]4CC[C@]3(O)C2)[C@H](O)[C@H](O)[C@H]1O[C@@H]1O[C@H](CO)[C@@H](O)[C@H](O)[C@H]1O` [HELLEBRIN], the IC50 is 49 nM in experiment [1]; 82 nM in the experiment on MCF7; more than 10000 nM in the experiment on CT26; 7 nM in experiment [2]; 16 nM in the experiment with A549; more than 10000 nM in the experiment on B16-F10.
`CC(=O)O[C@H]1C[C@]2(O)[C@@H]3CC[C@@H]4C[C@@H](O)CC[C@]4(C)[C@H]3[C@H](O)C(=O)[C@]2(C)[C@H]1c1ccc(=O)oc1`: the IC50 in experiment [1] is 878 nM; with MCF7 it was 2250 nM; with CT26, more than 10000 nM; in experiment [2], 455 nM; with A549, 1360 nM; in the experiment with B16-F10, more than 10000 nM.
Turning to `C[C@]12CC[C@H](OS(=O)(=O)O)C[C@@]1(O)CC[C@@H]1[C@@H]2CC[C@]2(C)[C@@H](c3ccc(=O)oc3)CC[C@]12O`, the IC50 in experiment [1] is 51 nM; in the experiment on MCF7, 1580 nM; with CT26 it was more than 10000 nM; in experiment [2], 7 nM; with A549 it was 36 nM; in the experiment on B16-F10 it was more than 10000 nM.
As to `C[C@]12CC[C@H]3[C@@H](CC[C@]4(O)C[C@@H](OS(=O)(=O)O)CC[C@]34CO)[C@@]1(O)CC[C@@H]2c1ccc(=O)oc1`, the IC50 in experiment [1] is 323 nM; in the experiment with MCF7, 120 nM; in the experiment on CT26, more than 10000 nM; in experiment [2] it was 50 nM; in the experiment on A549 it was 80 nM; in the experiment on B16-F10, more than 10000 nM.
With `C[C@]12CC[C@H](OS(=O)(=O)O)C[C@H]1CC[C@@H]1[C@@H]2CC[C@]2(C)[C@@H](c3ccc(=O)oc3)[C@@H](O)C[C@]12O`, the 50% inhibitory concentration (IC50) in experiment [1] is 525 nM; in the experiment on MCF7 it was 3290 nM; with CT26, more than 10000 nM; in experiment [2] it was 177 nM; in the experiment with A549, 464 nM; in the experiment with B16-F10, more than 10000 nM.
In the case of `C[C@]12CC[C@H]3[C@@H](CC[C@]4(O)C[C@@H](OS(=O)(=O)O)CC[C@]34C=O)[C@@]1(O)CC[C@@H]2c1ccc(=O)oc1`, the IC50 was 396 nM in experiment [1]; 507 nM with MCF7; more than 10000 nM in the experiment with CT26; 98 nM in experiment [2]; 45 nM in the experiment with A549; more than 10000 nM in the experiment on B16-F10.

As usually defined, the IC50 is the concentration that inhibits the measured activity by half. High values mean weaker potency in that assay, low ones greater potency in that assay.
